Reference: ChEMBL document CHEMBL1153988 (J Med Chem, 2009)
The source made the active and inactive calls. No cut-off for these calls is given here.

Assays:
[1] = system: Rattus norvegicus; assay: Anticonvulsant activity in albino Sprague-Dawley rat assessed as protection against scMet-induced seizures at 50 mg/kg, po after 2 hrs; type: functional
How it was run: (§1)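 Male Sprague-Dawley albino rats (100-150 g) were given the compound orally as a suspension in 0.5% methylcellulose. Seizures were induced by subcutaneous pentylenetetrazol, dissolved in 0.9% saline as a 2.82% solution. The read-out was animals protected over animals tested.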

[2] = system: Rattus norvegicus; assay: Anticonvulsant activity in po dosed albino Sprague-Dawley rat assessed as protection against maximal electroshock-induced seizures; type: functional
[3] = system: Mus musculus; assay: Anticonvulsant activity in CF1 albino mouse assessed as protection against maximal electroshock-induced seizures at 30 mg/kg, ip after 0.5 hrs; type: functional, organism-based; set-up: dose 30 mg/kg
How it was run: (§2)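 Adult male CF no. 1 albino mice (18-25 g). Test compound suspended in 0.5% methylcellulose and given intraperitoneally at 0.01 mL/g body weight. Maximal electroshock challenge at the stated time. Read-out is the number of animals protected over the number tested; neurotoxicity is scored in parallel.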

[4] = system: Mus musculus; assay: Anticonvulsant activity in ip dosed CF1 albino mouse assessed as protection against maximal electroshock-induced seizures; type: functional
How it was run: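 Male CF no. 1 albino mice (18-25 g) were dosed ip in 0.5% methylcellulose and tested by maximal electroshock. Doses were varied to give 3-4 points between 0% and 100% protection. ED50 with 95% confidence interval came from probit analysis.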

[5] = system: Rattus norvegicus; assay: Neurotoxicity in albino Sprague-Dawley rat at 50 mg/kg, po; type: toxicity, organism-based; set-up: dose 50 mg/kg, route oral; details: in vivo
How it was run: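 Neurotoxicity was scored in male Sprague-Dawley albino rats (100-150 g) dosed orally with a suspension in 0.5% methylcellulose. The read-out was the fraction of animals showing neurotoxicity (minimal motor impairment).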

[6] = system: Mus musculus; assay: Neurotoxicity in CF1 albino mouse at 300 mg/kg, ip after 4 hrs; type: toxicity, organism-based; set-up: dose 300 mg/kg, route intraperitoneal; details: in vivo
How it was run: (§3)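 Male CF no. 1 albino mice (18-25 g) received a single ip dose as a suspension in 0.5% methylcellulose. The read-out was the number of animals showing neurotoxicity (minimal motor impairment) over the number tested.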

[7] = system: Rattus norvegicus; assay: Anticonvulsant activity in albino Sprague-Dawley rat assessed as protection against scMet-induced seizures at 2 mg/kg, po; type: functional, organism-based; set-up: dose 2 mg/kg
How it was run: (§4)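 Oral dosing of male Sprague-Dawley rats (100-150 g) with compound in 0.5% methylcellulose. Convulsant challenge given subcutaneously as a 2.82% pentylenetetrazol solution in 0.9% saline. Groups of about 8 rats per dose. For quantitation, doses spanning 0% to 100% protection were fitted by probit analysis to give ED50 with 95% confidence interval.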

[8] = system: Mus musculus; assay: Anticonvulsant activity in ip dosed CF1 albino mouse assessed as protection against 32 mA current-induced seizure by 6Hz psychomotor seizure test; type: functional
How it was run: (§5)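 In the 6 Hz psychomotor seizure test, male CF no. 1 albino mice (18-25 g) received the compound ip in 0.5% methylcellulose. Stimulation was at 32 or 44 mA. Doses were varied to give 3-4 points between 0% and 100% protection, and ED50 with 95% confidence interval came from probit analysis.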

[9] = system: Mus musculus; assay: Teratogenic effect in VPA-induced SWV mouse assessed as number of fetuses with neural tube deffects at 502 mg/kg, ip administered on morning of day 8 of gestation; type: toxicity, organism-based; set-up: dose 502 mg/kg, route intraperitoneal; details: in vivo
How it was run: (§6)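 Inbred SWV mouse strain highly susceptible to VPA-induced neural tube defects. Each dam received a single ip injection on gestation day 8.5, dosed within 1.8-4.2 mmol/kg, against a control of 25% aqueous Cremophor EL. Groups were compared with the control, and with the matched VPA sodium-salt dose, by Fisher's exact test (p < 0.05).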

[10] = species on record: Mus musculus; assay: Protective index, ratio of TD50 for CF1 albino mouse to ED50 for 32 mA current-induced CF1 albino mouse seizure model; type: functional
How it was run: (§7)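 Protective index is the mouse TD50 (minimal motor impairment) divided by the 6 Hz test ED50 at 32 or 44 mA. Male CF no. 1 mice were dosed ip in 0.5% methylcellulose, and values came from probit analysis.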

[11] = system: Mus musculus; assay: Teratogenic effect in SWV mouse assessed as number of dead fetuses at 336 mg/kg, ip administered on morning of day 8 of gestation; type: toxicity, organism-based; set-up: dose 336 mg/kg, route intraperitoneal; details: in vivo; how it was run: as §6
[12] = system: Mus musculus; assay: Anticonvulsant activity in CF1 albino mouse assessed as protection against maximal electroshock-induced seizures at 300 mg/kg, ip after 0.5 hrs; type: functional, organism-based; set-up: dose 300 mg/kg; how it was run: as §2
[13] = system: Mus musculus; assay: Anticonvulsant activity in ip dosed CF1 albino mouse assessed as protection against 44 mA-current-induced seizure by 6Hz psychomotor seizure test; type: functional; how it was run: as §5
[14] = system: Mus musculus; assay: Teratogenic effect in SWV mouse assessed as number of dead fetuses at 671 mg/kg, ip administered on morning of day 8 of gestation; type: toxicity, organism-based; set-up: dose 671 mg/kg, route intraperitoneal; details: in vivo; how it was run: as §6
[15] = system: Rattus norvegicus; assay: Anticonvulsant activity in albino Sprague-Dawley rat assessed as protection against scMet-induced seizures at 50 mg/kg, po after 15 mins; type: functional; how it was run: as §1
[16] = system: Mus musculus; assay: Anticonvulsant activity in CF1 albino mouse assessed as protection against scMet-induced seizures at 30 mg/kg, ip after 0.5 hrs; type: functional, organism-based; set-up: dose 30 mg/kg
How it was run: (§8)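 Adult male CF no. 1 albino mice (18-25 g) dosed intraperitoneally with compound suspended in 0.5% methylcellulose (0.01 mL/g). Convulsant challenge given subcutaneously as a 0.85% pentylenetetrazol solution in 0.9% saline. Read-out is animals protected over animals tested, with neurotoxicity scored in parallel.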

[17] = system: Mus musculus; assay: Teratogenic effect in SWV mouse assessed as number of litters at 336 mg/kg, ip administered on morning of day 8 of gestation; type: toxicity, organism-based; set-up: dose 336 mg/kg, route intraperitoneal; details: in vivo; how it was run: as §6
[18] = system: Mus musculus; assay: Anticonvulsant activity in CF1 albino mouse assessed as protection against scMet-induced seizures at 30 mg/kg, ip after 4 hrs; type: functional, organism-based; set-up: dose 30 mg/kg; how it was run: as §8
[19] = system: Mus musculus; assay: Neurotoxicity in CF1 albino mouse at 300 mg/kg, ip after 0.5 hrs; type: toxicity, organism-based; set-up: dose 300 mg/kg, route intraperitoneal; details: in vivo; how it was run: as §3
[20] = species on record: Rattus norvegicus; assay: Anticonvulsant activity in hippocampal kindled Sprague-Dawley rat model; type: functional; details: albino Sprague-Dawley, Hippocampus
[21] = system: Rattus norvegicus; assay: Anticonvulsant activity in albino Sprague-Dawley rat assessed as protection against scMet-induced seizures at 25 mg/kg, po; type: functional, organism-based; set-up: dose 25 mg/kg; how it was run: as §4
[22] = system: Mus musculus; assay: Teratogenic effect in SWV mouse assessed as resorptions at 502 mg/kg, ip administered on morning of day 8 of gestation; type: toxicity, organism-based; set-up: dose 502 mg/kg, route intraperitoneal; details: in vivo; how it was run: as §6
[23] = system: Rattus norvegicus; assay: Anticonvulsant activity in albino Sprague-Dawley rat assessed as protection against maximal electroshock-induced seizures at 50 mg/kg, po after 1 hr; type: functional
How it was run: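 Adult male Sprague-Dawley albino rats (100-150 g) dosed orally with compound suspended in 0.5% methylcellulose (0.04 mL per 10 g). Maximal electroshock challenge at the stated time. Protection is scored in 25% steps as the fraction of animals protected, with neurotoxicity recorded in parallel.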

[24] = species on record: Mus musculus; assay: Protective index, ratio of TD50 for CF1 albino mouse to ED50 for 44 mA-current-induced CF1 albino mouse seizure model; type: functional; how it was run: as §7
[25] = system: Rattus norvegicus; assay: Anticonvulsant activity in po dosed albino Sprague-Dawley rat assessed as protection against scMet-induced seizures; type: functional
How it was run: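 Male Sprague-Dawley albino rats (100-150 g) were dosed orally in 0.5% methylcellulose and tested by MES or by sc pentylenetetrazol (2.82% in 0.9% saline). Doses were varied to give 3-4 points between 0% and 100% protection. ED50 and 95% confidence intervals came from probit analysis.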

[26] = system: Rattus norvegicus; assay: Anticonvulsant activity in albino Sprague-Dawley rat assessed as protection against scMet-induced seizures at 50 mg/kg, po after 30 mins; type: functional; how it was run: as §1
[27] = system: Mus musculus; assay: Teratogenic effect in SWV mouse assessed as resorptions at 336 mg/kg, ip administered on morning of day 8 of gestation; type: toxicity, organism-based; set-up: dose 336 mg/kg, route intraperitoneal; details: in vivo; how it was run: as §6

In the case of `CC1(C)C(C)(C)C1(F)C(N)=O`, the Activity [1] is reported as 75%, the ED50 [2] is reported as > 100 mg/kg and the Activity [3] is reported as “Non-toxic”. The ED50 [4] was > 200 mg/kg, the Activity [5] was “Not Active” and the Activity [6] was “Non-toxic”. For the same compound, the Activity [7] was “inactive”, the ED50 [8] was 57 mg/kg and the Activity [9] was 0. For the same compound, the PI [10] was 2.1, the Activity [11] was 0 and the Activity [12] was “Toxic”. The ED50 [13] was 59 mg/kg, the Activity [14] was 0 and the Activity [15] was 100%. The Activity [16] was “Non-toxic”, the Activity [17] was 8 and the Activity [18] was “Non-toxic”. For the same compound, the Activity [19] was “Toxic”, the ED50 [20] was 30 mg/kg and the Activity [21] was “Active”. The Activity [22] was 26.8%, the Activity [23] was “inactive” and the PI [24] was 2. It also gave an ED50 [25] of 6.4 mg/kg, an Activity [26] of 75% and an Activity [27] of 9.8%.
